Measured values: ChEMBL document CHEMBL1134284, “The biological effects of structural variation at the meta position of the aromatic rings and at the end of the alkenyl chain in the alkenyldiarylmethane series of non-nucleoside reverse transcriptase inhibitors” (J Med Chem, 2001)

What was measured:
CCRF-CEM [1] = test: Antiviral activity against site directed resistant isolates in HIV-1 A98G CEM cells; type: functional, cell-based, Homo sapiens
How it was run: (§1)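 CEM-SS cells infected with low-cytopathicity site-directed RT-mutant NL4-3 clones (A98G, L74V, 4XAZT = D67N/K70R/T215Y/K219Q, 4XAZT/L100I). Replication was quantified by p24 ELISA rather than cytoprotection. […] Triplicate, variation of mean about 10%.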

[2] = system: Human immunodeficiency virus type 1 (RF/HAT ISOLATE); test: Inhibitory concentration for cytopathicity of HIV-1RF in CEM-SS cells; type: functional, organism-based; conditions: Human immunodeficiency virus 1, RF
How it was run: (§2)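 CEM-SS cells kept in RPMI 1640 with 10% heat-inactivated FBS, 2 mM glutamine, penicillin/streptomycin. Microtiter assay with cytopathic HIV-1 RF, or mock infection for toxicity. Viability read by MTS/phenazine ethosulfate reduction (absorbance 490 nm) 6 days after infection. […] Triplicate.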

[3] = (§3) Antiviral activity against ROJO virus strain in PBLs (peripheral blood lymphocytes); type: functional, cell-based; conditions: Homo sapiens
How it was run: (§4)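 PBMCs isolated from hepatitis- and HIV-seronegative donors by Ficoll-Hypaque gradient and stimulated 3 days with phytohemagglutinin/IL-2. Infected with pediatric low-passage clinical isolates or NIAID subtype isolates, in RPMI 1640 with 10% FBS, 2 mM glutamine, penicillin/streptomycin. Replication read as supernatant reverse transcriptase activity. […] Run in triplicate, with AZT as positive control.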

[4] = Antiviral activity against subtype isolate D strain in PBLs (peripheral blood lymphocytes); type: functional, cell-based; conditions: Homo sapiens; how it was run: as §4
[5] = Antiviral activity against subtype isolate C strain in PBLs (peripheral blood lymphocytes); type: functional, cell-based; conditions: Homo sapiens; how it was run: as §4
[6] = Antiviral activity against subtype isolate E strain in PBLs (peripheral blood lymphocytes); type: functional, cell-based; conditions: Homo sapiens
CCRF-CEM [7] = test: Antiviral activity against site directed resistant isolate HIV-1 Y188C in CEM cells; type: functional, cell-based, Homo sapiens
How it was run: (§5)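 CEM-SS cells in RPMI 1640 with 10% heat-inactivated FBS were infected with NL4-3 molecular clones carrying site-directed RT mutations. Cytoprotection from virus-induced syncytial killing was read by MTS/phenazine ethosulfate reduction (A490) 6 days after infection. […] Triplicate, variation of mean about 10%.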

[8] = Antiviral activity against multi drug resistant MDR 769 strain in PBLs (peripheral blood lymphocytes); type: functional, cell-based; conditions: Homo sapiens
How it was run: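 PBMC from hepatitis- and HIV-seronegative donors isolated by Ficoll-Hypaque gradient and stimulated 3 days with phytohemagglutinin/IL-2 before infection. Medium RPMI 1640 with 10% FBS, 2 mM glutamine, penicillin/streptomycin. Replication read as supernatant reverse transcriptase activity. […] Run in triplicate, SD within triplicate under 10%; AZT positive control.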

CCRF-CEM [9] = test: Antiviral activity against site directed 4X AZT resistant isolate HIV-1 in CEM cells; type: functional, cell-based, Homo sapiens; conditions: Homo sapiens, CCRF-CEM
CCRF-CEM [10] = test: Antiviral activity against site directed 4X AZT resistant isolate HIV-1 L100I in CEM cells; type: functional, cell-based, Homo sapiens; how it was run: as §1
CCRF-CEM [11] = test: Antiviral activity against site directed resistant isolate HIV-1 V179D in CEM cells; type: functional, cell-based, Homo sapiens; how it was run: as §5
CCRF-CEM [12] = test: Antiviral activity against site directed resistant isolate HIV-1 L74V in CEM cells; type: functional, cell-based, Homo sapiens; how it was run: as §1
[13] = Antiviral activity against subtype isolate O strain in PBLs (peripheral blood lymphocytes); type: functional, cell-based, Homo sapiens; conditions: Homo sapiens; how it was run: as §4
CCRF-CEM [14] = test: Antiviral activity against site directed resistant isolate HIV-1 L100I in CEM cells; type: functional, cell-based, Homo sapiens; how it was run: as §5
[15] = Antiviral activity against subtype isolate A strain in PBLs (peripheral blood lymphocytes); type: functional, cell-based; conditions: Homo sapiens; how it was run: as §4
[16] = Antiviral activity against subtype isolate B strain in PBLs (peripheral blood lymphocytes); type: functional, cell-based, Homo sapiens; conditions: Homo sapiens; how it was run: as §4
CCRF-CEM [17] = test: Antiviral activity against site directed resistant isolate HIV-1 K101E in CEM cells; type: functional, cell-based, Homo sapiens
[18] = Antiviral activity against TEKI virus strain in PBLs (peripheral blood lymphocytes); type: functional, cell-based; conditions: Homo sapiens; how it was run: as §4
[19] = Ratio of CC50/EC50 was determined; conditions: read-out: TI
How it was run: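 HIV-1 RF–infected CEM-SS cells (RPMI 1640, 10% heat-inactivated FBS, 2 mM glutamine, penicillin/streptomycin), plus mock-infected CEM-SS in parallel. Cell killing and viability were read by MTS/phenazine ethosulfate reduction at 490 nm 6 days after infection. […] Index = CC50 ÷ EC50. Triplicate tests.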

[20] = Antiviral activity against SLKA virus strain in PBLs (peripheral blood lymphocytes); type: functional, cell-based; conditions: Homo sapiens; how it was run: as §4
[21] = Antiviral activity against subtype isolate G strain in PBLs (peripheral blood lymphocytes); type: functional, cell-based; conditions: Homo sapiens; how it was run: as §4
CCRF-CEM [22] = test: Antiviral activity against site directed resistant isolate HIV-1 Y181C in CEM cells; type: functional, cell-based, Homo sapiens; how it was run: as §5
CCRF-CEM [23] = test: Antiviral activity against site directed wild-type enzyme isolate HIV-1 NL4-3WT in CEM cells; type: functional, cell-based; conditions: Homo sapiens
How it was run: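 Wild-type NL4-3 in CEM-SS cells, measured both by MTS cytoprotection 6 days after infection and by p24 ELISA. The IC50 is the mean of the two methods' values.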

[24] = target: Human immunodeficiency virus type 1 reverse transcriptase (Human immunodeficiency virus 1, UniProt Q72547); test: Inhibitory activity against HIV-1 Reverse Transcriptase with rCdG as the template primer
How it was run: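 Cell-free assay with purified recombinant HIV-1 RT (p66/p51 dimer). Activity measured as [32P]GTP incorporation into the poly(rC)/oligo(dG) homopolymer template/primer. IC50 is reported as inhibition of enzyme activity.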

CCRF-CEM [25] = test: Antiviral activity against site directed resistant isolate HIV-1 K103N in CEM cells; type: functional, cell-based, Homo sapiens; how it was run: as §5
CEM-SS = test: Concentration required for cytotoxicity against mock infected CEM-SS cells; type: functional; conditions: Homo sapiens; how it was run: as §2
CCRF-CEM [26] = test: Antiviral activity against site directed resistant isolate HIV-1 V106A in CEM cells; type: functional, cell-based, Homo sapiens; how it was run: as §5
[27] = Antiviral activity against Ba-L monocyte tropic isolate strain in monocyte; type: functional; conditions: Homo sapiens
How it was run: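 Monocytes isolated from hepatitis- and HIV-seronegative donors by Ficoll-Hypaque gradient, cultured 6 days into macrophages, then infected with Ba-L. Medium RPMI 1640 with 10% FBS, 2 mM glutamine, penicillin/streptomycin. Replication read as p24 antigen by ELISA 6 days postinfection. […] Run in triplicate, with AZT as positive control.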

[28] = Antiviral activity against subtype isolate F strain in PBLs (peripheral blood lymphocytes); type: functional, cell-based, Homo sapiens; conditions: Homo sapiens; how it was run: as §4
PBL = test: as §3; type: functional, cell-based; conditions: Homo sapiens; how it was run: as §4
[29] = Antiviral activity against WEJO virus strain in PBLs (peripheral blood lymphocytes); type: functional, cell-based; conditions: Homo sapiens; how it was run: as §4

CCOC(=O)CCCC=C(c1cc(Br)c(OC)c(C(=O)OC)c1)c1cc(Br)c(OC)c(C(=O)OC)c1
IC50 (CCRF-CEM [1]): 15 nM | EC50 [2]: 7 nM | IC50 [3]: 200 nM | IC50 [4]: 30 nM | IC50 [5]: 150 nM | IC50 [6]: 100 nM | IC50 (CCRF-CEM [7]): 1800 nM | IC50 [8]: 6300 nM | IC50 (CCRF-CEM [9]): 70 nM | IC50 (CCRF-CEM [10]): 370 nM | IC50 (CCRF-CEM [11]): 2500 nM | IC50 (CCRF-CEM [12]): 352 nM | IC50 [13]: 21000 nM | IC50 (CCRF-CEM [14]): 15 nM | IC50 [15]: 200 nM | IC50 [16]: 4900 nM | IC50 (CCRF-CEM [17]): 957 nM | IC50 [18]: 1000 nM | selectivity ratio [19]: 2360 | IC50 [20]: 1100 nM | IC50 [21]: 400 nM | IC50 (CCRF-CEM [22]): 4400 nM | IC50 (CCRF-CEM [23]): 440 nM | IC50 [24]: 359 nM | IC50 (CCRF-CEM [25]): 460 nM | CC50 (CEM-SS): 16500 nM | IC50 (CCRF-CEM [26]): 7020 nM | IC50 [27]: 4400 nM | IC50 [28]: 760 nM

CCOC(=O)CCCC=C(c1cc(Cl)c(OC)c(C(=O)OC)c1)c1cc(Cl)c(OC)c(C(=O)OC)c1
IC50 (CCRF-CEM [1]): 13 nM | EC50 [2]: 10 nM | IC50 (PBL): 390 nM | IC50 [4]: 150 nM | IC50 [5]: 820 nM | IC50 [6]: 200 nM | IC50 (CCRF-CEM [7]): 4100 nM | IC50 [8]: 45200 nM | IC50 [29]: 700 nM | IC50 (CCRF-CEM [9]): 76 nM | IC50 (CCRF-CEM [10]): 370 nM | IC50 (CCRF-CEM [11]): 2300 nM | IC50 (CCRF-CEM [12]): 885 nM | IC50 [13]: 30000 nM | IC50 (CCRF-CEM [14]): 80 nM | IC50 [15]: 200 nM | IC50 [16]: 12500 nM | IC50 (CCRF-CEM [17]): 164 nM | IC50 [18]: 1000 nM | selectivity ratio [19]: 1600 | IC50 [20]: 900 nM | IC50 [21]: 800 nM | IC50 (CCRF-CEM [22]): 19100 nM | IC50 (CCRF-CEM [23]): 580 nM | IC50 [24]: 233 nM | IC50 (CCRF-CEM [25]): 270 nM | CC50 (CEM-SS): 16000 nM | IC50 (CCRF-CEM [26]): 10300 nM | IC50 [27]: 8900 nM | IC50 [28]: 300 nM
